Here are results for 38 variants from the RNAGym collection of RNA variant scans (doi:10.1126/science.aae0568).

B1: tRNA (parent)
chain: GUUCCGUUGGCGUAAUGGUAACGCGUCUCCCUCCUAAGGAGAAGACUGCGGGUUCGAGUCCCGUACGGAACG

Fewer inactive variants are shown than the library holds.

The data set covers variants of B1. Nature of the data set: yeast fitness relative to wild type (ratio to wild type); higher = fitter; tRNA-Arg(CCU), competitive growth, 37 C, YPD. In short, it runs like this: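 A pool of Saccharomyces cerevisiae strains, each with a tRNA-Arg(CCU) gene variant at the native genomic locus, was competed in YPD at 37°C for 24 hours across six parallel replicates. The variants had been chemically synthesised at a 3% per-site mutation rate over 69 sites, and gene amplicons before and after competition were read by 100-nucleotide paired-end sequencing. Darwinian fitness relative to wild type rested on changes in genotype frequencies. Genotypes required ≥ 100 starting reads, and estimates < 0.5 were set to 0.5.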
Consider GUUUCGUCGGCGUAAUGGUAACGCGUCUCCCUCCUAAGGAGAAGACUGCGGGUUCGAGUCCCGUACGGUACG, for which the yeast fitness turned out to be 0.875.

As for GUUUCGUUGGCGUAAAGGUAACGCGUCUCCCUCCUAAGGAGAAGACUGCGGGUUCGAGUCCCGUCCGGAACG, the yeast fitness was determined as 0.612.

In the case of GUUUCGUUGGCGUAAUGGAAACGCGUCUCGCUCCUCAGGAGAAGACUGCGGGUUCGAGUCCCGUACGGAACG, the yeast fitness was 0.55.

As for GUUUCGUUGGCGAUAUGGUAACGCGUCUUCCUCCUAGGGAGAAGACUGCGGGUUCGCGUCCCGUACGGAACG, the yeast fitness is not above 0.5.

Turning to GUUUCGUUGGCGUAAUGGUAACGCGACUCCCUCCUAAGGAGAAGACUGCGGGUUCGAGUCCCGUACGGAACG, the yeast fitness is 0.86.

As to GUUUCGUUGGCGUAAAGGUGACGCGUCUCCCUCCUAAGGAGAAGACUGCGGGUUCGAGUCCCGUAUGGAACG, the yeast fitness is not above 0.5.

As to GUUUCGUUGGCGUAAUGGAAACGCGUCUCCCUCCUAAGGAGAAGACUGCGGGUUCGAGUCCCGUACGGAACG, the yeast fitness amounted to 1.04.

Take GUUUCGUUGGCGUAAUGGCAACGCGUCUCCCUCCUAAGGAGAAGACUGCGGGUUCGAGUCCCGUACGGAACG: the yeast fitness worked out at 0.927.

With GUUUCGUCGGCGUAAUGGUAACGCGUCUCCCUCCUAUGGAGAAGUCUGUGGGUUCGAGUCCCGUGCGGAACG, the yeast fitness was not above 0.5.

In the case of GUUUCGUUGGCGAAAUGGUAACGCGUCUCCCUCCUAAGGAGAAGACUGCGGGUUCGAGACCCGUACGGAACG, the yeast fitness came to 0.811.

With GUUUCGUGGGCGUAUUGGUAACGCGUCUCCCUCCUAAGGAGAAGACUGCGGGUUCGAGUCCCGUACGGAACG, the yeast fitness was not above 0.5.

On to GUUUCGUCGGCGUAAUGGUAACGCGUCUCCCUCCUAUGGAGAAGUCUGUGGGUUCGAGUCCCGUACGGAACG, for which the yeast fitness was not above 0.5.

Turning to GUUUCGUUGGCGUAAGGGUAACGCGUCUCCCUCCUAAGGAGAUGACUGCGGGUUCGAGUCCCGUACGGAACG, the yeast fitness amounted to 1.13.

As to GUUUCGUGGGCAUAAUGGUAACGCGUCUCCCUCCUAAGGAGAAGACUGCGGGUUUGAGUCCCGUACGGAACG, the yeast fitness was not above 0.5.

With GUUUCGUUGGCGUAAUGGCAACGCGUCUCCAUCCUAAGGAGAAGACUGCGGGUUCGAGUCCCGUACGGAACG, the yeast fitness was not above 0.5.

As for GUUUCGUUGGCGCAAUGGUAACGCGUCUCCCUCCUAAGGAGAAGACUGCGGGUUCGAGUCCCGUACGGAACG, the yeast fitness came to 0.884.

With GUUUCGUUGGCGAAAUGGUAACGCGUCUCCCUCCUAAGGAGAAGACUGCGGGUUCGAGUCCCGUACGGAACG, the yeast fitness turned out to be 1.1.

For the variant GUUUCGUUGGCGAAAUGGUAACACGUCUCCCUCCUUAGCAGAAGACUGCGGGUUCGAGUCCAGAACGGAACG, the yeast fitness came out at 0.537.

In the case of GUUUCGUUGGCGAAAUGGUAACAAGUCUCCCUCCUUAGCAGAAGACUGCGGGUUCGAGUCCAGAACGGAACG, the yeast fitness was not above 0.5.

Regarding GUUUCGUUGGCGUAAUGGAAACGCGUCUCCCUCCUAAGGAGCAGACUGCGGGUUCGAGUCCCGUACGGAACG, the yeast fitness was 0.825.

Take GUUUCGUUGGCGUAAAGGUAACGCGUCUCCCUCCUAUGGAGAAGACUGUGGGUUCGAGUCGCGUACGGAGCG: the yeast fitness was not above 0.5.

With GUUUCGUUGGCGCAAUGGUAACGCGACUCCCUCCUAAGGAGAAGACUGCGGGUUCGAGUCCCCUACGGAACG, the yeast fitness is not above 0.5.

Regarding GUUUCGUUGGCGCAAUGGUAACGCAUCUCCCUCCUAAGGAGAAGACUGCGGGUUCGAGUACUGUACGGAACG, the yeast fitness was not above 0.5.

Turning to GUUUCGUGGGCGUAAUGGAACCGCGUCUCCCUCCUAAGGAGAAGACUGCGGGUUCGAGUCCCGUACGGAUCG, the yeast fitness is not above 0.5.

For GUUUCGUUGGCGCGAUGGUAACGCGUCUCCCUCCUAAGGAGAAGACUGCGGGUUCGAGUCCCGUACGGAACG, the yeast fitness was found to be 0.587.

On to GUUUCGUUGGCGUAAAGGUUACGCGUCUCCCUCCCAAGCAGCAGACUACGGGUUCGAGUCCCGUACGGAACG, for which the yeast fitness worked out at 0.582.

On to GUUUCGUUGGCGAAAUGGUAACGCGUCUCCCUCCUAAGGAGAAGAUUGCGGGAUCGAGUCCCGUACGGAACG, for which the yeast fitness is 0.633.

As to GUUUCGUUGGCGUAAAGGUAACGCGCAUCCCUCCUAAGGAGAAGACCGCGGGUUCGAGUCCCGUACGGAACG, the yeast fitness was not above 0.5.

Regarding GUUUCGUUGGCGUAAUGGUAACGCGACUCCCUCCUAAGGAGAAGAUUGCGGGUUCGAGUCCCGUACGGAACG, the yeast fitness turned out to be 0.972.

For GUUUCGUUGGCGUAAUGGUAACGCGACUCCCUCCUAAAGAGAAGACUGCGGGUUCGAGUCCCCUACGGAACG, the yeast fitness was not above 0.5.

As for GUUUCGUUGGCGUAAUGGCAACGCGUCUCCCUCCUAAGGAGAUGACUGCGGGUUCGAGUCCCGUACGGAACG, the yeast fitness worked out at 0.955.

GUUUCGUUGGCGGAAUGGUAACGCGUCUUCCUCUUAAGGAGAAGACUGCGGGUUCGAGUCCCGUACGGAACG: the yeast fitness is not above 0.5.

With GUUUCGUUGGCGUAACGGUAACGCGUCUCCCUCAUAAGGAGUAGACUGCGGGUUCGAGUCCCGUACGGAACG, the yeast fitness was found to be 0.726.

Take GUUUCGUUGGCGUAAUGGAAACGCGUGUCCCUCCUAAGGAGAUGAAUGUGGGUUCGAGUCCCGUACGGAACG: the yeast fitness was not above 0.5.

On to GUUUCGUUGGCGUAAAGGUAACGCGUCUCCCUCCUAUGGAGAAGACUGCGGGUUCGAGUCCCGUUCGGAACG, for which the yeast fitness is not above 0.5.

For GUUUCGUUGGCGUAACGGUAACGCGUCUCCCACCUAAGGAGAAGACUGCGGGUUCGAAUUCCGUACGGAACG, the yeast fitness was not above 0.5.

In the case of GUUUCGUCGGCGUAAUGGUAACGCGUGUCCCUCCUAAGGAGAAGCCCGCGGGUUUGAGUCCCGUACGGAACG, the yeast fitness was not above 0.5.

For GUUUCGUCGGCGUAAUGGUAACGCGUCUCCCUCCUAAGGAGAAGACAGCGGGUUCGAGUCCCGUACGGAACG, the yeast fitness is 0.601.
